From ChEMBL document CHEMBL3227960, “Inhibition of uptake of catecholamines by benzylamine derivatives” (J Med Chem, 1979) come the findings set out here.

Assay [1] is described as follows: Inhibition of [3H]norepinephrine reuptake at NET in Sprague-Dawley rat brain cortical synaptosomes incubated for 5 mins prior to [3H]norepinephrine addition measured after 3 mins by scintillation counting analysis. In kind it is subcellular. As to conditions: read-out: I50. In short, it runs like this:
(§1)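 Crude P2 synaptosomes from male Sprague-Dawley rat striatum (dopamine) or cerebral cortex (norepinephrine), prepared at 0 °C in 0.32 M sucrose. Tritiated substrate 0.1 μM, 37 °C. Uptake quenched with cold saline plus 100 μM unlabelled substrate, then filtered. 0 °C blanks subtracted. Three inhibitor concentrations, each in triplicate. I50 taken where A0/A1 = 2, by linear regression against concentration.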

The target in assay [2] is Sodium-dependent dopamine transporter (Rattus norvegicus, UniProt P23977). Kind of assay: Inhibition of [3H]dopamine reuptake at DAT in Sprague-Dawley rat brain striatal synaptosomes incubated for 5 mins prior to [3H]dopamine addition measured after 3 mins by scintillation counting analysis. It is filed as subcellular. Particulars: read-out: I50. In short, it runs like this: as §1

Molecules are shown by their SMILES.

Chain of Sodium-dependent dopamine transporter (P23977 whole entry): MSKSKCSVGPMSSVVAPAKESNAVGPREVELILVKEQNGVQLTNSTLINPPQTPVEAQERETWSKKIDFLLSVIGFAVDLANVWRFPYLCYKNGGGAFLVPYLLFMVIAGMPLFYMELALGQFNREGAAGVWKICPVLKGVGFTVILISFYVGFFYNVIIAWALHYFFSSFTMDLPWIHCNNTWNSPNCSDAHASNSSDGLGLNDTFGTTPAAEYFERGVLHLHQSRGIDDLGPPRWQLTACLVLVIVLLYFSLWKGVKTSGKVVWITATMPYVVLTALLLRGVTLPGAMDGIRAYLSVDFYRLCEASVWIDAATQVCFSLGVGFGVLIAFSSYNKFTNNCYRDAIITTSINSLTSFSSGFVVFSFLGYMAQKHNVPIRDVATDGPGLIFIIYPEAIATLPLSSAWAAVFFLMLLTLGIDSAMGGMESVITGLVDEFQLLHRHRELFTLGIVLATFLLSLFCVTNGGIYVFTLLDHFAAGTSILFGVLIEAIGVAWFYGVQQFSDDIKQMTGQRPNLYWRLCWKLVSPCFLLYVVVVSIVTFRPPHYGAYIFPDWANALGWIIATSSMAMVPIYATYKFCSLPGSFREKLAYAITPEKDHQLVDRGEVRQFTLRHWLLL

On to `CCN(CCCl)Cc1ccccc1Br`, for which the IC50 in assay [1] was determined as 0.05 µM; in assay [2] it was 5.87 µM.
For `ClCCNCc1ccccc1Br`, in that order: 50.2 µM and 326 µM.
For `CCN(CCO)Cc1ccccc1Br` the same measures were 78 µM and 640 µM.
Take `CCN(CCO)Cc1ccccc1C`: the IC50 in assay [1] amounted to 137 µM; in assay [2], 1050 µM.
For `CCN(CCCl)Cc1cccc(C)c1`, in that order: 0.77 µM and 28.6 µM.
For `CCN(CCO)Cc1cccc(C)c1`, in that order: 49 µM and 250 µM.
Regarding `CCN(CCCl)Cc1ccc(C)cc1`, the IC50 was determined as 3.05 µM in assay [1] and 78.4 µM in assay [2].
For `CCN(CCCl)Cc1ccccc1OC`, in that order: 31.1 µM and 303 µM.
For `CCN(CCCl)Cc1cccc(OC)c1` the same measures were 23.2 µM and 127 µM.
Turning to `CCN(CCCl)Cc1ccc(OC)cc1`, the IC50 turned out to be 29.8 µM in assay [1] and 147 µM in assay [2].
